Consider one molecule from ChEMBL document CHEMBL3877283, “Antitubercular activity of 1,2,3-triazolyl fatty acid derivatives” (Eur J Med Chem, 2017).

Format in all cases: functional
Test [1] has as its system Mycobacterium tuberculosis. The test can be described thus: Antimycobacterial activity against rifampicin-resistant Mycobacterium tuberculosis isolate 110 measured after 5 days by MTT dye based two-fold microdilution method. Conditions: isolate 110, 120 h. In outline: (§1)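 Two-fold serial dilution in 96-well plates in Middlebrook 7H9 with 10% ADS and 1% glycerol (7H9-ADS-G). DMSO stocks were diluted to a top concentration of 100 μg/mL and down to 0.8 μg/mL, run in duplicate. Wells received mid-log bacilli in 7H9-ADS-G, incubated 5 days at 37 °C, then MTT for 24 h. MIC is the lowest concentration blocking yellow-to-purple change. Rifampicin was the control.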

Test [2] has as its system Mycobacterium tuberculosis. Briefly: Antimycobacterial activity against rifampicin-resistant Mycobacterium tuberculosis isolate 277 measured after 5 days by MTT dye based two-fold microdilution method. Particulars: isolate 277, 120 h. In outline:
as §1
(In general: Tetrazolium dyes change colour on reduction, which living cells bring about.)

Test [3] has as its system Mycobacterium tuberculosis. Briefly: Antimycobacterial activity against rifampicin-resistant Mycobacterium tuberculosis isolate 300 measured after 5 days by MTT dye based two-fold microdilution method. Particulars: isolate 300, 120 h. In outline: as §1
Test [4] relates to Mycobacterium tuberculosis. The test can be described thus: Antimycobacterial activity against rifampicin-resistant Mycobacterium tuberculosis isolate 925 measured after 5 days by MTT dye based two-fold microdilution method. Particulars: isolate 925, 120 h. In outline: as §1
Test [5] has as its system Mycobacterium tuberculosis. The test can be described thus: Antimycobacterial activity against rifampicin-resistant Mycobacterium tuberculosis isolate 958 measured after 5 days by MTT dye based two-fold microdilution method. Conditions: isolate 958, 120 h. In outline: as §1
For test [6], the system named is Mycobacterium tuberculosis. Briefly: Antimycobacterial activity against isoniazid resistant Mycobacterium tuberculosis isolate 277b measured after 5 days by MTT dye based two-fold microdilution method. Particulars: 120 h. In outline:
as §1

In test [7] the test system is Mycobacterium tuberculosis. The test can be described thus: Antimycobacterial activity against isoniazid resistant Mycobacterium tuberculosis isolate 620 measured after 5 days by MTT dye based two-fold microdilution method. Particulars: isolate 620, 120 h. In outline:
as §1

The test system of test [8] is Mycobacterium tuberculosis. The test can be described thus: Antimycobacterial activity against isoniazid/streptomycin resistant Mycobacterium tuberculosis isolate 396 measured after 5 days by MTT dye based two-fold microdilution method. Conditions: isolate 396, 120 h. In outline:
as §1

Test [9] deals with Mycobacterium tuberculosis. Briefly: Antimycobacterial activity against isoniazid/streptomycin resistant Mycobacterium tuberculosis isolate 681 measured after 5 days by MTT dye based two-fold microdilution method. Conditions: isolate 681, 120 h. In outline:
as §1

Test [10] has as its system Mycobacterium tuberculosis. The test can be described thus: Antimycobacterial activity against isoniazid/streptomycin resistant Mycobacterium tuberculosis isolate 780 measured after 5 days by MTT dye based two-fold microdilution method. Particulars: isolate 780, 120 h. In outline:
as §1

For test [11], the system named is Mycobacterium tuberculosis. Briefly: Antimycobacterial activity against isoniazid/streptomycin resistant Mycobacterium tuberculosis isolate 914 measured after 5 days by MTT dye based two-fold microdilution method. Conditions: isolate 914, 120 h. In outline:
as §1

Test [12] has as its system Mycobacterium tuberculosis. Briefly: Antimycobacterial activity against rifampicin/streptomycin resistant Mycobacterium tuberculosis isolate 675 measured after 5 days by MTT dye based two-fold microdilution method. Conditions: isolate 675, 120 h. In outline: as §1
Test [13] has as its system Mycobacterium tuberculosis. The test can be described thus: Antimycobacterial activity against rifampicin/isoniazid/pyrazinamide resistant Mycobacterium tuberculosis isolate 122 measured after 5 days by MTT dye based two-fold microdilution method. Particulars: isolate 122, 120 h. In outline: as §1
Test [14] relates to Mycobacterium tuberculosis. The test can be described thus: Antimycobacterial activity against rifampicin/isoniazid/pyrazinamide resistant Mycobacterium tuberculosis isolate 501 measured after 5 days by MTT dye based two-fold microdilution method. Conditions: isolate 501, 120 h. In outline: as §1

In brackets after ≈: the same amount, converted by molar mass.

For orientation: MIC means the lowest concentration found to suppress growth. A lower MIC goes with greater potency. As for `CCCCCCCCc1cn(CC(=O)OCC)nn1`, the MIC in [1], in test [2], in test [3], in [4], in test [5] and in [6] was 1.9 µM (≈ 0.508 µg/mL) throughout. Also, the MIC in test [7], in test [8], in [9], in test [10], in test [11] and in test [12] was 1.9 µM (≈ 0.508 µg/mL) each time. In addition, the results for the MIC in test [13] and in test [14] were 0.9 µM (≈ 0.241 µg/mL) and 3.7 µM (≈ 0.989 µg/mL), respectively.
